Measurements: ChEMBL document CHEMBL1806484, “Design, synthesis and biological evaluation of tyrosine-based hydroxamic acid analogs as novel histone deacetylases (HDACs) inhibitors” (Bioorg Med Chem, 2011)

Assays:
MDA-MB-231 = experiment: Antiproliferative activity against human MDA-MB-231 cells after 48 hrs by MTT assay; type: functional, cell-based; conditions: MDA-MB-231, 48 h
HCT-116 = experiment: Antiproliferative activity against human HCT116 cells after 48 hrs by MTT assay; type: functional, cell-based; conditions: HCT-116, 48 h
Histone deacetylase 8 = molecular target: T1, Histone deacetylase 8 (Homo sapiens, UniProt Q9BY41); experiment: Inhibition of HDAC8 using fluorogenic Boc-Lys (acetyl)-AMC as substrate after 30 mins by fluorescence assay
T1 sequence (Q9BY41 whole entry): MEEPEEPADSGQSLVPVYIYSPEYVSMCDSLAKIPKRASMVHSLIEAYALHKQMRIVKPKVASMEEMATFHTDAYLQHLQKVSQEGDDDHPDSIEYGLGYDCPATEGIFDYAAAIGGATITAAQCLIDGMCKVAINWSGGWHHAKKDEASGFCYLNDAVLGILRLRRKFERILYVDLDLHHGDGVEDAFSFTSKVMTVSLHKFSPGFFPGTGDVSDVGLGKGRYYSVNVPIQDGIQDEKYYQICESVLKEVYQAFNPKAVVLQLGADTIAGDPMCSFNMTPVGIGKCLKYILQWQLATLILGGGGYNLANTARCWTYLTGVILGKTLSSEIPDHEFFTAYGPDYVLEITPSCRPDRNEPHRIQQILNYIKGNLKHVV
Method in brief: (§1)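 Enzyme (HeLa nuclear extract or HDAC8, the latter expressed and purified in-house) preincubated 5 min with graded compound concentrations. Substrate added and run for 30 min at 37 °C, then stopped with a trypsin/TSA developer for 20 min at 37 °C. Fluorescence read at ex 390/em 460 nm. Inhibition was taken relative to control wells, IC50 by regression. Mean ± SD of ≥3 determinations.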

A549 = experiment: Antiproliferative activity against human A549 cells after 48 hrs by MTT assay; type: functional, cell-based; conditions: A549, 48 h
Histone deacetylase = experiment: Inhibition of HDAC in human HeLa cell nuclear extract using fluorogenic Boc-Lys (acetyl)-AMC as substrate after 30 mins fluorescence assay; type: protein assay; method in brief: as §1

Row | SMILES | IC50 (MDA-MB-231) [nM] | IC50 (HCT-116) [nM] | IC50 (Histone deacetylase 8) [nM] | IC50 (A549) [nM] | IC50 (Histone deacetylase) [nM]
1 | COc1ccc(NC(=O)[C@H](Cc2ccc(OCC(=O)NO)cc2)NCc2ccccc2)cc1 | – | – | 1180 | – | –
2 | N[C@@H](Cc1ccc(OCC(=O)NO)cc1)C(=O)Nc1ccccc1 | – | – | 467 | – | –
3 | COc1ccc(NC(=O)[C@H](Cc2ccc(OCC(=O)NO)cc2)NC(=O)OCc2ccccc2)cc1 | – | – | 120 | – | –
4 | COc1ccc(NC(=O)[C@H](Cc2ccc(OCC(=O)NO)cc2)NC(=O)CCc2ccccc2)cc1 | 6590 | 6240 | 90 | 54600 | 889
5 | COc1ccc(NC(=O)[C@H](Cc2ccc(OCC(=O)NO)cc2)NC(=O)c2ccccc2)cc1 | 2980 | 1530 | 87 | 24000 | 358
6 | COc1ccc(NC(=O)[C@H](Cc2ccc(OCC(=O)NO)cc2)NC(=O)Cc2ccccc2)cc1 | 22300 | > 100000 | 63 | > 100000 | 1230

The next lines start with the values.

Row | IC50 (MDA-MB-231) [nM] | IC50 (HCT-116) [nM] | IC50 (Histone deacetylase 8) [nM] | IC50 (A549) [nM] | IC50 (Histone deacetylase) [nM] | SMILES
7 | 14300 | 57300 | 86 | 97200 | 1320 | COc1ccc(NC(=O)[C@H](Cc2ccc(OCC(=O)NO)cc2)NC(=O)CCCc2ccccc2)cc1
8 | – | – | 197 | – | – | O=C(COc1ccc(C[C@H](NC(=O)OCc2ccccc2)C(=O)Nc2ccccc2)cc1)NO
9 | – | – | 922 | – | – | COc1ccc(NC(=O)[C@H](Cc2ccc(OCC(=O)NO)cc2)NCCCc2ccccc2)cc1
10 | – | – | 213 | – | – | O=C(COc1ccc(C[C@H](NC(=O)OCc2ccccc2)C(=O)Nc2cccc(Cl)c2)cc1)NO
11 | – | – | 151 | – | – | O=C(COc1ccc(C[C@H](NC(=O)CCc2ccccc2)C(=O)Nc2ccccc2)cc1)NO
12 | – | – | 660 | – | – | COc1ccc(NC(=O)[C@H](Cc2ccc(OCC(=O)NO)cc2)NCCc2ccccc2)cc1
13 | – | – | 227 | – | – | CC(C)(C)OC(=O)N[C@@H](Cc1ccc(OCC(=O)NO)cc1)C(=O)Nc1ccccc1
